Consider two compounds from PMC4241170 (ACS Chemical Biology, 2014).

For one assay, the system named is HSP70. The assay is described as follows: ITC, HSP70 presaturated with PET-16, interaction with PES. It counts as binding, human. The settings on record: data not shown. On the technique in general: ITC needs no label: the signal is the heat of the interaction.
Assay [1] concerns nucleotide-free HSP70 protein. The assay is described as follows: ITC, nucleotide-free HSP70. The settings on record: compared with ADP-bound form; 42 °C. It counts as binding, human.
The subject of the next assay is GRP75. The settings on record: ref [5],[19]; cited from earlier work.
For another assay, the system named is GRP78 (BiP). The settings on record: ref [5],[19]; cited from earlier work.
The next assay deals with HSP70 (aa 386-616) (Homo sapiens, UniProt P0DMV8). The assay is described as follows: ITC, C-terminal domain of HSP70. Format: binding. Conditions: Figure 2J. In short, it runs like this: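 Recombinant HSP70 C-terminal fragment (aa 386–616) titrated against test compound by isothermal titration calorimetry. Kd reported as average and standard deviation of three independent experiments.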
Sequence of HSP70 (aa 386-616) (P0DMV8 386-616): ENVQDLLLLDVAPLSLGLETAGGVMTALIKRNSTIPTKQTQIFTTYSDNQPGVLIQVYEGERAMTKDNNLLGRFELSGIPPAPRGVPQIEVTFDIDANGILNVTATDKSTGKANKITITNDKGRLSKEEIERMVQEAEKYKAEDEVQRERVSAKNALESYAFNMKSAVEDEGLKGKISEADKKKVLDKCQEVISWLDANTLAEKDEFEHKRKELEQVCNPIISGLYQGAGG

The target in the next assay is DnaK (aa 389-607) (Escherichia coli, UniProt P0A6Y8). In words: ITC, DnaK SBD. It counts as binding, E. coli. Conditions: data not shown.
Sequence of DnaK (aa 389-607) (P0A6Y8 389-607): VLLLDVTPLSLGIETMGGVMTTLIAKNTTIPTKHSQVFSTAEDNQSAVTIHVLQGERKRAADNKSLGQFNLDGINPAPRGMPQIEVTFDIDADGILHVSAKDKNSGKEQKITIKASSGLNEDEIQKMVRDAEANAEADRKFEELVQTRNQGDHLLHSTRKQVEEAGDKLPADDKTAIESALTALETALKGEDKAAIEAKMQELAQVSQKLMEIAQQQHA
The test system of a further assay is mammalian tumor cells. In words: Viability of mammalian tumor cells. Conditions: TPP moiety alone, Figure 1C. It counts as cell-based. In short, it runs like this:
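Human A875 melanoma cells and nontransformed human IMR90 fibroblasts treated for 24 h alongside a DMSO vehicle control. Results are representative of four independent experiments.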

Another assay relates to E. coli DH5α. The assay is described as follows: Growth of E. coli at elevated temperature. It counts as cell-based. The settings on record: 6 h at 43 °C, 30 μM in Figure 1E. In short, it runs like this:
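E. coli DH5α grown with varying concentrations of test compound for 6 h at 43 °C, with a DMSO vehicle control; one comparison used 30 μM. Growth measured in four independent experiments, with s.d. error bars.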

For the compound `NS(=O)(=O)C#Cc1ccccc1` [PES, 2-phenylethynesulfonamide], the “interaction of HSP70 with PES after presaturation with PET-16” value with HSP70 is reported as “impairs the interaction”. In addition, in assay [1], the “interaction with nucleotide-free HSP70 (ITC)” value is given as “comparable affinity”. In addition, the “interaction with GRP75” value in the assay with GRP75 is recorded as “do not interact”. Moreover, the “interaction with GRP78 (BiP)” value with GRP78 (BiP) is “do not interact”.

For the compound triphenylphosphine (TPP) bromide, the “binding to HSP70 SBD (ITC)” value at HSP70 (aa 386-616) was “does not bind”. Moreover, at DnaK (aa 389-607), the “binding to DnaK SBD (ITC)” value is listed as “does not bind”. Also, the “effect on viability of mammalian tumor cells” value in the assay on mammalian tumor cells is on record as “little discernible effect”. For the same compound, the “effect on growth of E. coli” value in the assay with E. coli DH5α is given as “did not detect an effect”.
